Most compounds without a hit are left out; they make up all but 3.7% or so of the library.
Myeloid diff 2 = promotes myeloid progenitor differentiation. calls only at 10 µM. hit rate 1% among 360,000. ER-HoxA9 myeloid progenitors, lysozyme-GFP differentiation, flow cytometry;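 active = normalized GFP-positive differentiation at or above the plate's own cutoff, the solvent-only control mean plus 3 SD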;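 note: cells exposed to compound for four days before flow analysis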
MC4R barr agon = activates human MC4R beta-arrestin recruitment; P32245; U2OS MC4R beta-arrestin complementation, luminescence; percent of melanotan II response, DMSO zero; activation, % at 8.9 µM; hit rate 0.98% among 360,000; AID 540308;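 active = activation above a per-plate cutoff, the mean activation of sample wells on that plate plus 3 SD, cut at about 8% in these data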
Target sequence (P32245 whole entry, looked up): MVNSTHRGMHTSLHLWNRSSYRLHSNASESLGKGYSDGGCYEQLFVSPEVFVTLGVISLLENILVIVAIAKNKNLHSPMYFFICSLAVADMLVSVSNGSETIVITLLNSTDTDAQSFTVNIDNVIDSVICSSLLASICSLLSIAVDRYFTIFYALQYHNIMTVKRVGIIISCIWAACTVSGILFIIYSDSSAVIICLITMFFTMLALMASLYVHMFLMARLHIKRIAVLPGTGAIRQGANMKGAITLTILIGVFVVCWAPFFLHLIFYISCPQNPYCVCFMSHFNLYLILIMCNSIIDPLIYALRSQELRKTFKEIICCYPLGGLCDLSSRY
Exocytosis inh = lytic granule exocytosis inhibition. TALL-104 LAMP-1 surface exposure, flow cytometry; cells stimulated with thapsigargin and PMA. inhibition, % at 10 µM. hit rate 0.66% among 360,000. AID 651702;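 active = inhibition above about 55%, limit read from the data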
EBI2 block = blocks human EBI2 receptor beta-arrestin signaling. AID 651636. EBI2 beta-arrestin recruitment, luminescence, 7a,25-OHC stimulated. hit rate 0.81% among 360,000. inhibition, % at 5 µM; in the data active = inhibition above about 38%;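 note: enzyme fragment complementation signal reports receptor beta-arrestin coupling in cells; 0% = agonist plus DMSO wells and 100% = wells without agonist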
Target sequence (P32249 whole entry, looked up, the tested form may be a part): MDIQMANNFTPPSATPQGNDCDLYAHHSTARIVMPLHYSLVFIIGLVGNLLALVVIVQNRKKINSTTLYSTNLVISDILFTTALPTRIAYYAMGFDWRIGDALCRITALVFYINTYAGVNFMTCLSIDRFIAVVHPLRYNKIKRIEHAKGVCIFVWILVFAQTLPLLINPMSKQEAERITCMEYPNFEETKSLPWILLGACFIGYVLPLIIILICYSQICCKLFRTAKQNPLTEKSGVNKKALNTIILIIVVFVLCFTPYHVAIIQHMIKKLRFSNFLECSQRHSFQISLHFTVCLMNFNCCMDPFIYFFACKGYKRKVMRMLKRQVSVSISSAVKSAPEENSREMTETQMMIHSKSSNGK
MC4R antag cAMP = blocks human MC4R cAMP signaling; P32245; MC4R-expressing cells, MTII-stimulated cAMP, LANCE TR-FRET; inhibition, % at 6.5 µM; hit rate 0.48% among 360,000; AID 540295;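 active = inhibition above its plate's cutoff, the mean of tested wells on that plate plus 3 SD, cut at about 29% in these data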;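 note: 0% = Melanotan II alone and 100% = Melanotan II plus saturating MCL0020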
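Material: human MC4R-expressing U2OS cells. Probe or stimulus: Melanotan II challenge. Dosing: 6.5 µM single dose. Times: 30-min compound, 1-h challenge, 1-h detection, room temperature. Technique: TR-FRET with Eu-cAMP and labeled anti-cAMP, 671 nm. Replication: singlicate.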
EBI2 conf = confirmation of human EBI2 receptor antagonists. EBI2 beta-arrestin luminescence, 7a,25-OHC antagonism. shares compounds with EBI2 block. hit rate 29% among 2,400. inhibition, % at 5 µM;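 active = inhibition of at least 50%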
EBI2 ag = EBI2 agonism counter-screen. EBI2-expressing cells, agonist mode, luminescence, 60 min; 0% vehicle, 100% 7α,25-dihydroxycholesterol control. shares compounds with EBI2 block. AID 652000. 2,400 tested, under 10 active. activation, % at 5 µM;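 active = activation of at least 50%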
bGal cs = counter-screen for EBI2 antagonists: E. coli beta-galactosidase inhibition; shares compounds with EBI2 block; purified beta-galactosidase, luminescent Galacton Star, 15 min; inhibition, % at 5 µM; hit rate 1% among 2,400; AID 652176;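 active = replicate-average signal at least 3 plate SD below neutral wells, shown as high inhibition, flagging enzyme-inhibiting false positives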;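 note: 0% = DMSO wells with enzyme and 100% = wells lacking enzyme; higher means stronger loss of beta-gal luminescence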
* hit, by the source's call; i = inactive; ? = inconclusive; · = no result given.

SMILES | Myeloid diff 2 | MC4R barr agon | Exocytosis inh | EBI2 block | MC4R antag cAMP | EBI2 conf | EBI2 ag | bGal cs
CCn1cc(S(=O)(=O)Nc2cc(C)ccc2F)cn1 | i | -1.3 | -1.2 | 2.3 | 6.2 | · | · | ·
CN1CCN(C(=O)C2=C[C@H](c3coc4ccccc4c3=O)C[C@H](OCCCCO)O2)CC1 | i | -0.6 | -0.8 | 5.5 | 4.3 | · | · | ·
CCOc1cccc(NC(=O)c2ccc(S(=O)(=O)N(C)C)cc2)c1 | i | -0.6 | 5.0 | 46.1* | 9.8 | 33.2 | -1.0 | -11.3
COc1cccc(-c2cc(C(=O)N3CCN(S(=O)(=O)c4ccc(Br)cc4)CC3)[nH]n2)c1 | i | -2.6 | 1.2 | 57.0* | 0.3 | 37.6 | 1.5 | 11.1
FC(F)(F)Oc1ccccc1C(c1nnnn1C1CCCC1)N1CCN(C/C=C/c2ccccc2)CC1 (stereo not given) | i | · | 3.7 | 64.5* | · | 39.4 | -1.3 | -8.2
CN1CCN(c2nc3c(c(=O)[nH]c(=O)n3C)n2Cc2cccc(Br)c2)CC1 | i | -0.9 | 1.2 | -12.4 | 23.0 | · | · | ·
Nc1cc2c(cc1O)CCCC2 | i | -1.7 | -4.3 | -8.4 | 4.2 | · | · | ·
COc1cc(OC)cc(-c2ncc3ccccn23)c1 | i | 2.2 | 4.2 | 9.0 | -1.9 | · | · | ·
CCCn1cnnc1CNC(=O)[C@H]1O[C@@H](n2ccc(=O)[nH]c2=O)[C@H](O)[C@@H]1O | i | · | -1.8 | 0.4 | · | · | · | ·
Cc1cc(C)n2nc(N)c(N=Nc3ccccc3)c2n1 | i | -2.3 | -7.5 | 0.8 | -25.3 | · | · | ·
C=CCc1c(C)nc2ccc(C(=O)OCC)cc2c1Cl | i | -0.7 | 3.6 | -1.0 | 8.6 | · | · | ·
O=C(NCC(c1ccco1)N1CCCC1)c1cc2cc(Cl)ccc2o1 (stereo not given) | i | -1.9 | -1.3 | 10.7 | 2.1 | · | · | ·
COc1cc(C(=O)OCC(=O)NCC2CCCO2)cc(OC)c1OC (stereo not given) | i | -5.1 | 4.4 | 4.3 | -3.7 | · | · | ·
O=C(c1cc2nc(-c3ccc(Cl)cc3)cc(C(F)(F)F)n2n1)N1CCOCC1 | i | -1.0 | -1.6 | 6.9 | 12.3 | · | · | ·
CC(C)(C)c1ccc(CC(=O)N2CCC2(C)C(=O)NS(=O)(=O)c2ccc(Cl)s2)cc1 (stereo not given) | i | -1.5 | -2.9 | -4.7 | 4.7 | · | · | ·
Cc1cc2oc(C(=O)N3CCN(CCc4ccccn4)CC3)c(C)c2cc1C | i | -2.1 | -4.1 | 49.8* | 9.5 | 32.2 | 0.8 | 1.8
O=C(/C=C/c1ccccc1)N1CCN(c2ccc([N+](=O)[O-])c(N3CCOCC3)c2)CC1 | i | -2.5 | -0.8 | 77.7* | 3.6 | 57.8* | -1.5 | -7.5
CCc1ccc(C(=O)NC(=S)Nc2ccc3c(c2)OCCO3)cc1 | i | -1.2 | 4.9 | 10.3 | 1.1 | · | · | ·
COc1ccc(C(=O)N2CCN(S(=O)(=O)c3ccc(C)cc3C)CC2)cc1OC | i | 0.6 | -0.8 | 47.9* | 8.5 | 51.3* | 1.9 | 7.2
COc1ccc(OCC(=O)N2CCC(Cc3ccccc3)CC2)cc1 | i | 1.0 | 37.1 | 91.6* | 15.1 | 76.7* | 1.9 | 1.2
COc1cc(/C=N/NC(=O)COc2ccc(Cl)cc2)ccc1OS(=O)(=O)c1ccc(C)cc1 | i | 5.1 | -4.9 | 42.4* | 6.5 | 4.6 | -1.3 | -6.3
CCc1ccc(/C=C/C(=O)c2ccc(S(=O)(=O)N(C)C)cc2)cc1 | i | 7.2 | -1.3 | 85.8* | 2.7 | 59.9* | 0.1 | -18.8
Clc1nc(Cl)nc(NCCC2=CCCCC2)n1 | i | -0.3 | 10.9 | -3.7 | 10.8 | · | · | ·
CCCN(CCC)C(=O)C1CCN(c2ccc(S(=O)(=O)N3CCOCC3)cc2[N+](=O)[O-])CC1 | · | -2.9 | 1.0 | 62.0* | 8.5 | 25.1 | 0.6 | 0.7
CCOC(=O)N1CCN(C(=O)/C=C/c2ccc3c(c2)OCO3)CC1 | i | -2.0 | -5.1 | 59.3* | 0.9 | 61.3* | -1.0 | -15.0
SMILES | Myeloid diff 2 | MC4R barr agon | Exocytosis inh | EBI2 block | MC4R antag cAMP | EBI2 conf | EBI2 ag | bGal cs
CCOc1cc(/C=N/NC(=O)c2nnn(-c3nonc3N)c2C)ccc1OCc1ccc(F)cc1 | i | 4.5 | -2.0 | 52.4* | 6.9 | 34.0 | -0.5 | -11.7
Cc1cn(C2CC(O)C(CO)O2)c(=O)n(Cc2ccccc2)c1=O (stereo not given) | i | -1.9 | 10.0 | -14.8 | 2.3 | · | · | ·
COC(=O)c1c(-c2ccsc2)sc2ccc(-c3cc(OC)c(OC)c(OC)c3)cc12 | ? | -0.7 | 2.8 | 55.2* | 9.0 | 5.6 | -0.7 | -7.5
O=C(/C=C/c1ccc(F)cc1)c1ccc(N2CCOCC2)cc1 | i | -2.5 | 0.3 | 65.8* | 11.4 | 50.9* | 2.4 | 1.8
CC(=O)OCCCNc1cc(Sc2ccc(C)cc2)c2nonc2c1[N+](=O)[O-] | ? | -3.3 | 1.6 | 85.3* | -11.4 | 45.4 | -1.0 | 1.8
Cc1cccc(-c2n[nH]nc2C2=CC(=O)CC(C)(C)C2)c1 | i | 2.4 | -0.2 | -1.9 | -5.0 | · | · | ·
COc1ccc(-c2ccc(CN3C(C(C)C)C(=O)N(Cc4cn(CC5CCCCC5)nn4)CCS3(=O)=O)cc2)cc1OC (stereo not given) | i | -0.7 | -1.8 | 43.9* | 5.0 | 10.8 | 0.9 | -1.1
CS(=O)(=O)N1CCN(C(=O)COc2ccc3ccccc3c2)CC1 | i | -1.5 | 0.0 | 78.6* | 3.6 | 46.5 | 0.8 | 5.1
CSc1ccc(/C=C/C(=O)c2ccc(NC(C)=O)cc2)cc1 | · | -2.1 | -0.3 | 80.5* | 3.9 | 39.8 | -0.1 | 6.2
CN1c2ccccc2C2(C)CCCC3=Cc4cccc([N+](=O)[O-])c4OC312 (stereo not given) | i | 7.2 | 2.6 | 41.2* | -2.0 | 0.2 | -1.4 | -10.7
CCN(CC)C(=O)C1=C(C)N(Cc2ccc(OC)cc2)C(=O)C(CC(=O)NCCN2CCOCC2)C1 (stereo not given) | i | 2.1 | 0.1 | -4.2 | 11.4 | · | · | ·
CC1(C)OCC(CNC(=O)c2[nH]c(C(F)(F)F)nc2-c2ccccc2)O1 (stereo not given) | i | · | -2.4 | -3.7 | · | · | · | ·
CCOc1ccc(/C=N/OCC(=O)NC(c2ccccc2)c2ccccc2)cc1 | i | 0.6 | -1.6 | 79.5* | 4.5 | 59.9* | 0.9 | 7.2
O=C(Nc1ccc(Oc2ccccc2)nc1)C1CCCCN1Cc1ccc(OCCO)cc1 (stereo not given) | i | -1.1 | 0.1 | 66.1* | -3.0 | 42.1 | -1.1 | 11.6
COc1ccc(NC2=NC(=S)N(c3ccccc3C)C23CCCCC3)cc1 | i | 3.6 | -1.0 | -0.1 | 17.9 | · | · | ·
